Test results: paper PMC7226283 (Cancer Science, 2020)
Peptide text beside a SMILES is read from it. * marks the point of attachment. Cbz = O=C(OCc1ccccc1)*

What was measured:
KRASm/TP53‐ HCT116 cells = assay: MTS cell viability assay, KRASm/TP53‐ HCT116; assay type: cell-based; settings: for recovery of the efficacy of L‐OHP on KRASm/TP53‐ HCT116 cells / cell growth rate of KRASm/TP53‐ HCT116 cells: Figure S2, Bay11‐7082 5 μM, TPCA1 20 μM, 72 hours; for recovery of the efficacy of L‐OHP on KRASm/TP53‐ HCT116 cells: MG132 0.5 μM with L‐OHP 4 μM; for cell growth rate of KRASm/TP53‐ HCT116 cells: MG132 0.5 μM; for IC50: read-out: IC50 on KRASm/TP53‐ HCT116 cells, MTS assay, 72 hours post-treatment, n = 3
Method in brief: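 HCT116 KRASm/TP53- cells were grown in RPMI1640 with 10% FBS and 1% penicillin/streptomycin at 37°C, 5% CO2, and plated at 4 × 10^5 per well. After 24 h, Bay11-7082 (0, 5 μM), TPCA1 (0, 20 μM) or MG132 (0, 0.5 μM), all in DMSO, were added with L-OHP (0 or 4 μM). Viability was read by MTS after 72 h.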

KRASm/TP53w HCT116 cells = assay: MTS cell viability assay, KRASm/TP53w HCT116; assay type: cell-based; settings: read-out: IC50 on KRASm/TP53w HCT116 cells, 72 hours post-treatment, n = 3
Method in brief: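 ATCC parental HCT116 (KRAS mutant/TP53 wild-type) grown in RPMI1640 with 10% FBS and 1% penicillin/streptomycin at 37°C, 5% CO2. Seeded at 4 × 10^5 cells/well; test compound in DMSO added after 24 h at six levels (0–10 μM or 0–25 μM series). Viability by MTS tetrazolium read-out after 72 h. IC50 reported as mean ± SD, n = 3.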

Safety = assay type: in vivo, mice
Method in brief: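 Female BALB/c nude mice (6 weeks old, 7-8 per group) received s.c. KRASm/TP53w HCT116 cells (4 × 10^6) and were grouped by stratified randomization on tumor volume on day 9 after implant (day 0). L-OHP was given i.p. on days 0, 3, 7, 10, 14 and 17; controls got saline 10 mL/kg. Body weight was taken on days 0, 7, 14 and 21, with hematology and biochemistry on day 21 blood. Mean ± SD; Student's t test.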

[1] = tested on: NF‐κB activity in KRASm/TP53w HCT116 cells; assay: NF‐κB activity luciferase assay, KRASm/TP53w HCT116; assay type: cell-based; settings: 3 hours treatment
Method in brief: (§1)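 Reporter assay: cells seeded at 5 × 10^4/well. After 1 day, shifted to RPMI1640 with 1% FBS for 24 h. Cotransfected by lipofection with NF‑κB‑RE luc2P luciferase plasmid plus CMV‑β‑galactosidase plasmid. 3 h later, test compound added at various concentrations in 1% FBS medium for 3 h. Cells lysed; activity expressed as luciferase/β‑galactosidase.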

proteasome = assay: Proteasome activity in vitro
[2] = tested on: NF‐κB activity in KRASm/TP53‐ HCT116 cells; assay: NF‐κB activity luciferase assay, KRASm/TP53‐ HCT116; assay type: cell-based; settings: 3 hours treatment
Method in brief: as §1

[3] = day 21, L‐OHP 8 mg/kg i.p. twice a week for 3 weeks
[4] = day 21, monotherapies compared to the control group, combination compared to L‐OHP monotherapy

Compound | recovery of the efficacy of L‐OHP on KRASm/TP53‐ HCT116 cells (KRASm/TP53‐ HCT116 cells) | cell growth rate of KRASm/TP53‐ HCT116 cells (KRASm/TP53‐ HCT116 cells) | IC50 (KRASm/TP53‐ HCT116 cells) [µM] | IC50 (KRASm/TP53w HCT116 cells) [µM] | further results
Cc1ccc(S(=O)(=O)/C=C/C#N)cc1 [Bay11‐7082] | did not recover the efficacy of L‐OHP | suppressed cell growth rates |  |  | 
O=C1[O][Pt]2([NH][C@@H]3CCCC[C@H]3[NH]2)[O]C1=O [L‐OHP, oxaliplatin] |  |  | 4.8 | 1.7 | hemoglobin compared to the control group (Safety; [3]): significantly decreased; platelet count compared to the control group (Safety; [3]): significantly decreased; white blood cell count compared to the control group (Safety; [3]): significantly decreased; ALT level (Safety; [4]): elevated; AST level (Safety; [4]): elevated
CC(C)C[C@@H](C=O)NC(=O)[C@H](CC(C)C)NC(=O)[C@H](CC(C)C)NC(=O)OCc1ccccc1 [MG132] (Cbz-Leu-Leu-Leu-aldehyde) |  | suppressed cell growth rates |  |  | 
NC(=O)Nc1sc(-c2ccc(F)cc2)cc1C(N)=O [TPCA1] | did not recover the efficacy of L‐OHP | suppressed cell growth rates |  |  | 
curcumin |  |  | 17.4 | 20 | NF‐κB activity (luciferase/β‐galactosidase) [1]: suppressed NF‐κB activity in a dose‐dependent manner; proteasome activity in vitro (proteasome): suppresses proteasome activity; NF‐κB activity (luciferase/β‐galactosidase) [2]: suppressed NF‐κB activity in a dose‐dependent manner
